The values below come from ChEMBL document CHEMBL1926661, “The arginine mimicking β-amino acid β³hPhe(3-H₂N-CH₂) as S1 ligand in cyclotheonamide-based β-tryptase inhibitors” (Bioorg Med Chem, 2011).

Molecules are shown by their SMILES. pKi: −log10 of the molar value.

The species named for series [1] is Homo sapiens. The series is described as follows: Selectivity ratio of Ki for Trypsin to Ki for human beta-tryptase.
Series [2] concerns the target Kallikrein-1 (Homo sapiens, UniProt P06870). The series is described as follows: Inhibition of tissue kallikrein.
A short description of series [3]: Inhibition of human mast cell tryptase-beta using chromogenic substrate.
The target of series [4] is Plasma kallikrein (Homo sapiens, UniProt P03952). The series can be described thus: Inhibition of plasma kallikrein.
Plasma kallikrein, sequence (P03952 20-390 limits assumed): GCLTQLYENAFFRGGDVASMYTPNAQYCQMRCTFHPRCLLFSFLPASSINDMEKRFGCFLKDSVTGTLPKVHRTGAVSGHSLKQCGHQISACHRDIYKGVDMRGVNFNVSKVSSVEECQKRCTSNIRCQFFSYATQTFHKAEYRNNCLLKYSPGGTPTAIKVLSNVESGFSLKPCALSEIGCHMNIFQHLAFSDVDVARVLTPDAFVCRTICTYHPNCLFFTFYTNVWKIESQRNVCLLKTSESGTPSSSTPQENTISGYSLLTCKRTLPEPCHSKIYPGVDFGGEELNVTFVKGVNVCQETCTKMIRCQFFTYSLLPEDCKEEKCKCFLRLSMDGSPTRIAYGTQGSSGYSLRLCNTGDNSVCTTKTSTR
Plasma kallikrein, sequence (P03952 391-638 limits assumed): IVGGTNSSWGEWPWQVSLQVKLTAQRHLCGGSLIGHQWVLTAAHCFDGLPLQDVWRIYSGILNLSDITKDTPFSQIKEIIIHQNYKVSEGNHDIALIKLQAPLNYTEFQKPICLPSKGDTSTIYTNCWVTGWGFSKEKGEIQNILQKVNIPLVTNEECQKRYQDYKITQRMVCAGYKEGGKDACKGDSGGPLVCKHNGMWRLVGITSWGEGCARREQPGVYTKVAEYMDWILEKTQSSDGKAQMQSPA
Series [5] can be described thus: Inhibition of trypsin.
In series [6] the target is Prothrombin (Homo sapiens, UniProt P00734). The series can be described thus: Inhibition of thrombin.
Series [7] can be described thus: Metabolic stability in human serum assessed as compound remaining at 200 uM after 48 hrs by RP-HPLC analysis. The following applies: read-out: Stability. Format: ADME, cell-free. Put shortly:
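Compound at 200 μM incubated in undiluted human plasma or human serum at 37 °C for up to 48 h. At time points, samples were acidified with an equal volume of 0.1% TFA and centrifuged at 8000 × g for 10 min. Supernatants were analysed by C18 RP-HPLC using a linear H₂O/MeCN (0.1% TFA) gradient over 200 min to quantify remaining intact inhibitor.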

The target in series [8] is Coagulation factor X (Homo sapiens, UniProt P00742). The series can be described thus: Inhibition of factor 10a.
Coagulation factor X, sequence (P00742 41-179 limits assumed): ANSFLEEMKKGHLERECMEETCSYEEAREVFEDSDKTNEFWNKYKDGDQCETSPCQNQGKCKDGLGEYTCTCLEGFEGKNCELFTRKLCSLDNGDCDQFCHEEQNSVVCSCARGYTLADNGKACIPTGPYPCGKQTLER
Coagulation factor X, sequence (P00742 235-488 limits assumed): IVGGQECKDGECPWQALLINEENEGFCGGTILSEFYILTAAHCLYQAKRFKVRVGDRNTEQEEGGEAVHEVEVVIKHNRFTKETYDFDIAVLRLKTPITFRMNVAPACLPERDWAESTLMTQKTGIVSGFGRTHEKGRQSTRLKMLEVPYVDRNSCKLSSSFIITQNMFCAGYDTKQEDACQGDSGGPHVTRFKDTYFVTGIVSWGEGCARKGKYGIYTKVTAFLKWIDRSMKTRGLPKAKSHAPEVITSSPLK
Series [9] can be described thus: Inhibition of beta-tryptase.
A short description of series [10]: Inhibition of human beta-tryptase.

Kallikrein-1, sequence (P06870 whole entry): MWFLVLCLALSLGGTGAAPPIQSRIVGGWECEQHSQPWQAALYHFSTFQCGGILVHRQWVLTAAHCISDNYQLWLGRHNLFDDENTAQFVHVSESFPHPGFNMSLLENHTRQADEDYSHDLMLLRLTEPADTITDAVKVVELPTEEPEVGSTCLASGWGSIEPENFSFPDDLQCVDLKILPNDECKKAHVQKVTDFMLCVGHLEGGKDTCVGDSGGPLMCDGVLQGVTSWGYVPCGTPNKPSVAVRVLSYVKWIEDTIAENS

As for `CC[C@H](C)[C@H]1NC(=O)C[C@H](Cc2cccc(CN)c2)NC(=O)[C@@H]2CCCN2C(=O)[C@@H](NC(=O)CCCCCN)CNC(=O)/C=C/[C@H](Cc2ccc(O)cc2)NC1=O`, the Ratio Ki in series [1] was 2000. Further, the pKi – broadly, −log10 of the Ki, conventionally taken in molar units – is 2.89 in series [2]; 7.60 in series [3]; 2.70 in [4]; 4.30 in series [5]; 3.48 in series [6]; 3.44 in series [8]. Further, in series [7], the remaining at 48 h, 200 µM was 81%.
For `COC(=O)C(Cc1cccc(CN)c1)NC(C)=O` (racemic), the pKi in series [5] was 3.40; in series [9], 4.85.
As for `CC[C@H](C)[C@H]1NC(=O)C[C@H](CCCNC(=N)N)NC(=O)[C@@H]2CCCN2C(=O)[C@@H](NC(=O)CCCCCN)CNC(=O)/C=C/[C@H](Cc2ccc(O)cc2)NC1=O`, the Ratio Ki in [1] was 1400. For the same compound, the pKi is 8.15 in series [10] and 5.00 in series [5].
The like results for `CC[C@H](C)[C@H]1NC(=O)C[C@H](CCCCN)NC(=O)[C@@H]2CCCN2C(=O)[C@@H](NC(C)=O)CNC(=O)/C=C/[C@H](Cc2ccc(O)cc2)NC1=O` were, in that order, 0.6, 3.42 and 3.64.
Consider `CC[C@H](C)[C@H]1NC(=O)C[C@H](Cc2cccc(CN)c2)NC(=O)[C@@H]2CCCN2C(=O)[C@@H](NC(C)=O)CNC(=O)/C=C/[C@H](Cc2ccc(O)cc2)NC1=O`, for which, in series [1], the Ratio Ki was 170. Moreover, the pKi is 2.74 in series [2]; 6.22 in series [3]; 2.48 in [4]; 4.00 in series [5]; 3.17 in series [6]; 3.51 in [8]. The remaining at 48 h, 200 µM in [7] was determined as 95%.
With `CC[C@H](C)[C@H]1NC(=O)C[C@H](CCCNC(=N)N)NC(=O)[C@@H]2CCCN2C(=O)[C@@H](NC(C)=O)CNC(=O)/C=C/[C@H](Cc2ccc(O)cc2)NC1=O`, in series [1], the Ratio Ki amounted to 0.8. Further, the pKi in series [10] was 4.40; in [5] it was 4.52.
